pIC50: −log10 of the molar value. Converted amounts (≈) assume the structure as drawn.
Columns and labels:
[1] = tested on: Agrobacterium tumefaciens; assay: Antibacterial activity against Agrobacterium tumefaciens No.8 ATCC 11158 by modified broth dilution method; format: functional
Method in brief: (§1)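 MIC read in 96-well plates by a modified broth dilution test; streptomycin sulfate as positive control.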

Pyricularia oryzae = assay: Antifungal activity against Magnaporthe oryzae assessed as inhibition of spore germination incubated for 8 hrs; format: functional, organism-based
[2] = Cytotoxicity against human Bel7402 cells by MTT assay; details: Bel-7402
A549 = assay: Cytotoxicity against human A549 cells by MTT assay; format: functional, cell-based
Bacillus subtilis = assay: Antibacterial activity against Bacillus subtilis ATCC 11562 by modified broth dilution method; format: functional; method in brief: as §1
[3] = tested on: Staphylococcus haemolyticus; assay: Antibacterial activity against Staphylococcus haemolyticus ATCC 29970 by modified broth dilution method; format: functional; method in brief: as §1
A2780 = assay: Cytotoxicity against human A2780 cells by MTT assay
[4] = Cytotoxicity against human BGC823 cells by MTT assay; details: BGC-823
Xanthomonas vesicatoria = assay: Antibacterial activity against Xanthomonas vesicatoria ATCC 11633 by modified broth dilution method; format: functional; method in brief: as §1
Ralstonia solanacearum = assay: Antibacterial activity against Ralstonia solanacearum ATCC 11696 by modified broth dilution method; format: functional
Pseudomonas = assay: Antibacterial activity against Pseudomonas lachrymans ATCC 11921 by modified broth dilution method; format: functional; method in brief: as §1
[5] = Cytotoxicity against human HCT8 cells by MTT assay; details: HCT-8

Row | Compound | MIC [1] [µg/mL] | IC50 (Pyricularia oryzae) [µg/mL] | pIC50 [2] | pIC50 (A549) | MIC (Bacillus subtilis) [µg/mL] | MIC [3] [µg/mL] | pIC50 (A2780) | pIC50 [4] | MIC (Xanthomonas vesicatoria) [µg/mL] | MIC (Ralstonia solanacearum) [µg/mL] | MIC (Pseudomonas) [µg/mL] | pIC50 [5]
1 | O[C@@H]1[C@@H](O)C2(Oc3cccc4cccc(c34)O2)[C@@]23O[C@@]2([C@@H](O)CC[C@H]3O)[C@H]1O | > 250 | > 200 | < 5.00 | < 5.00 | > 250 | > 250 | < 5.00 | < 5.00 | > 250 | > 250 | > 250 | < 5.00
2 | O=C1C[C@H](O)[C@H](O)C2=C[C@H](O)[C@@H](O)C3(Oc4cccc5cccc(c45)O3)[C@]12O | > 250 | > 200 | < 5.00 | < 5.00 | > 250 | > 250 | < 5.00 | < 5.00 | > 250 | > 250 | > 250 | < 5.00
3 | O=C1CCC2(Oc3cccc4cccc(c34)O2)c2c(Cl)ccc(O)c21 | > 250 | > 200 | < 5.00 | < 5.00 | > 250 | > 250 | < 5.00 | < 5.00 | > 250 | > 250 | > 250 | < 5.00
4 | O=C1C[C@H](O)[C@H](O)[C@@]23O[C@@]12C1(Oc2cccc4cccc(c24)O1)[C@@H]1O[C@@H]1[C@@H]3O | > 250 | > 200 | < 5.00 | < 5.00 | > 250 | > 250 | < 5.00 | < 5.00 | > 250 | > 250 | > 250 | < 5.00
5 | O[C@@H]1C=C[C@H](O)[C@@]23O[C@@]12C1(Oc2cccc4cccc(c24)O1)[C@@H]1O[C@@H]1[C@@H]3O | > 250 | > 200 | < 5.00 | < 5.00 | > 250 | > 250 | < 5.00 | < 5.00 | > 250 | > 250 | > 250 | < 5.00
6 | O[C@@H]1CC[C@H](O)[C@@]23O[C@@]12C1(Oc2cccc4cccc(c24)O1)[C@@H]1O[C@@H]1[C@@H]3O | > 250 | > 200 | < 5.00 | < 5.00 | > 250 | > 250 | < 5.00 | < 5.00 | > 250 | > 250 | > 250 | < 5.00
7 | O=C1C=C[C@H](O)[C@@]23O[C@@]12C1(Oc2cccc4cccc(c24)O1)[C@@H]1O[C@@H]1[C@@H]3O | 50 (≈ 136 µM) | 105 (≈ 287 µM) | 5.29 | 5.06 | 50 (≈ 136 µM) | 50 (≈ 136 µM) | < 5.00 | < 5.00 | 50 (≈ 136 µM) | 50 (≈ 136 µM) | 50 (≈ 136 µM) | < 5.00
8 | COC(=O)Nc1nc2ccccc2[nH]1 [CARBENDAZIM] |  | 6.3 (≈ 33 µM) |  |  |  |  |  |  |  |  |  | 
9 | O=C1CCC2(Oc3cccc4cccc(c34)O2)c2c(O)ccc(O)c21 [PALMARUMYCIN CP17] | > 250 | > 200 | < 5.00 | < 5.00 | > 250 | > 250 | < 5.00 | < 5.00 | > 250 | > 250 | > 250 | < 5.00
10 | CN[C@@H]1[C@H](O[C@H]2[C@H](O[C@H]3[C@H](O)[C@@H](O)[C@H](N=C(N)N)[C@@H](O)[C@@H]3N=C(N)N)O[C@@H](C)[C@]2(O)C=O)O[C@@H](CO)[C@H](O)[C@H]1O.CN[C@@H]1[C@H](O[C@H]2[C@H](O[C@H]3[C@H](O)[C@@H](O)[C@H](N=C(N)N)[C@@H](O)[C@@H]3N=C(N)N)O[C@@H](C)[C@]2(O)C=O)O[C@@H](CO)[C@H](O)[C@H]1O.O=S(=O)(O)O.O=S(=O)(O)O.O=S(=O)(O)O [STREPTOMYCIN SULFATE] | 5 |  |  |  | 5 | 5 |  |  | 10 | 5 | 7.5 | 

From ChEMBL document CHEMBL3352444, “Bioactive spirobisnaphthalenes from the endophytic fungus Berkleasmium sp” (J Nat Prod, 2014)
